From ChEMBL document CHEMBL3297735, “Optimization of troglitazone derivatives as potent anti-proliferative agents: towards more active and less toxic compounds” (Eur J Med Chem, 2014)

Experiments:
[1] = Cytotoxicity against human MDA435 cells assessed as cell viability at 10 uM after 72 hrs by MTS assay in presence of 10% fetal calf serum relative to control; assay type: functional; settings: MDA-MB-435, 72 h, read-out: Activity
HepG2 = assay: Cytotoxicity against human HepG2 cells assessed as cell viability at 10 uM after 72 hrs by MTS assay in presence of 10% fetal calf serum relative to control; assay type: functional; settings: HepG2, 72 h, read-out: Activity
HCT-116 = assay: Cytotoxicity against human HCT116 cells assessed as cell viability at 10 uM after 72 hrs by MTS assay in presence of 10% fetal calf serum relative to control; assay type: functional; settings: HCT-116, 72 h, read-out: Activity
[2] = Cytotoxicity against human hepatocytes assessed as cell viability at 100 uM after 90 mins by MTT assay relative to control; assay type: cell-based, Hepatocyte; settings: read-out: Activity
Method in brief: (§1)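 Cryopreserved human hepatocytes were plated at 0.1 × 10⁶ cells/well and exposed to compound for 90 min. MTT was then added for 30 min at 37 °C, plates were centrifuged, and formazan was dissolved in DMSO. Absorbance was read at 595 nm. Surviving cells are expressed as % of non-treated cells ± SEM.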

LNCaP = assay: Cytotoxicity against human LNCAP cells assessed as cell viability at 10 uM after 72 hrs by MTS assay in presence of 10% fetal calf serum relative to control; assay type: functional; settings: read-out: Activity
PC-3 = assay: Cytotoxicity against human PC3 cells assessed as cell viability at 10 uM after 72 hrs by MTS assay in presence of 10% fetal calf serum relative to control; assay type: functional; settings: PC-3, 72 h, read-out: Activity
MCF7 [3] = assay: Cytotoxicity against human MCF7 cells assessed as cell viability at 10 uM after 72 hrs by MTS assay in presence of 10% fetal calf serum relative to control; assay type: functional; settings: MCF7, 72 h, read-out: Activity
Method in brief: (§2)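 Cells were grown in RPMI with L-glutamine, 10% FCS, penicillin/streptomycin and fungizone at 37 °C under 5% CO2. Wells were seeded with 1900 cells for MCF-7 or 1300 cells for MDA-MB-231. After 24 h, compound was added from a 10 mM DMSO stock (final DMSO 1%) for 72 h, with DMSO-only controls. Viable cells were read by MTS at 490 nm and expressed as % of untreated. Mean ± SEM, N = 3.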

[4] = Cytotoxicity against human MiaPaCa cells assessed as cell viability at 10 uM after 72 hrs by MTS assay in presence of 10% fetal calf serum relative to control; assay type: functional; settings: MIA PaCa-2, 72 h, read-out: Activity
MDA-MB-231 [5] = assay: Cytotoxicity against human MDA-MB-231 cells assessed as cell viability at 10 uM after 72 hrs by MTS assay in presence of 10% fetal calf serum relative to control; assay type: functional; settings: MDA-MB-231, 72 h, read-out: Activity; method in brief: as §2
[6] = Cytotoxicity against human hepatocytes assessed as cell viability at 200 uM after 90 mins by MTT assay relative to control; assay type: cell-based, Hepatocyte; settings: read-out: Activity; method in brief: as §1
[7] = Toxicity in BALBc/AnNHsd mouse assessed as mortality at 34 mg/kg, iv relative to control; assay type: organism-based; set-up: dose 34 mg/kg, route intravenous; settings: in vivo
[8] = Acute toxicity in iv dosed BALBc/AnNHsd mouse; assay type: organism-based; settings: in vivo
Method in brief: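 Acute toxicity run in female BALBc/AnNHsd mice given the compounds by intravenous injection. The read-out was the maximum tolerated dose (MTD). Compounds were dissolved in a mixture of solvents, and the top dose was capped by solubility in that mixture.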

Mus musculus [9] = assay: Toxicity in BALBc/AnNHsd mouse assessed as mortality at 64.6 mg/kg, iv; assay type: organism-based; set-up: dose 64.6 mg/kg, route intravenous; settings: in vivo
Mus musculus [10] = assay: Toxicity in BALBc/AnNHsd mouse assessed as change in body weight at 34 mg/kg, iv measured between day 1 and day 15 (reference value: 18 +/- 1 g); assay type: organism-based; set-up: dose 34 mg/kg, route intravenous; settings: in vivo
Method in brief: (§3)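 Acute toxicity was assessed in female BALBc/AnNHsd mice after intravenous injection of compound in a solvent mixture, to estimate the maximum tolerated dose.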

MCF7 [11] = assay: Cytotoxicity against human MCF7 cells after 24 hrs by CellTiterGlo assay in presence of 1% fetal calf serum; assay type: functional, cell-based; settings: MCF7, 24 h
Method in brief: (§4)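 MCF-7 was maintained in phenol red DMEM and MDA-MB-231 in L-15. Cells were seeded in 6-well plates at 8.10⁴ cells/well in medium with 10% FCS and 2 mM L-glutamine. Medium was then switched to 1% FCS with 2 mM L-glutamine for treatment, with 0.1% DMSO controls. Cells were washed, trypsinized and counted with CellTiter-Glo luminescence. Each treatment was run in triplicate, and IC50 was taken as the concentration halving viable cells.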

MDA-MB-231 [12] = assay: Cytotoxicity against human MDA-MB-231 cells after 24 hrs by CellTiterGlo assay in presence of 1% fetal calf serum; assay type: functional, cell-based; settings: MDA-MB-231, 24 h; method in brief: as §4
Mus musculus [13] = assay: Toxicity in BALBc/AnNHsd mouse assessed as behavioral changes at 34 mg/kg, iv; assay type: organism-based; set-up: dose 34 mg/kg, route intravenous; settings: in vivo; method in brief: as §3
Mus musculus [14] = assay: Toxicity in BALBc/AnNHsd mouse assessed as change in organ morphology at 34 mg/kg, iv; assay type: organism-based; set-up: dose 34 mg/kg, route intravenous; settings: in vivo; method in brief: as §3
Mus musculus [15] = assay: Toxicity in BALBc/AnNHsd mouse assessed as mortality at 65.5 mg/kg, iv; assay type: organism-based; set-up: dose 65.5 mg/kg, route intravenous; settings: in vivo
Mus musculus [16] = assay: Toxicity in BALBc/AnNHsd mouse assessed as change in body weight at 65.5 mg/kg, iv measured on day 15 (reference value: 18.33 +/- 0.33 g); assay type: organism-based; set-up: dose 65.5 mg/kg, route intravenous; settings: in vivo; method in brief: as §3
Mus musculus [17] = assay: Toxicity in BALBc/AnNHsd mouse assessed as change in body weight at 65.5 mg/kg, iv measured on day 2 (reference value: 19 +/- 1 g); assay type: organism-based; set-up: dose 65.5 mg/kg, route intravenous; settings: in vivo; method in brief: as §3
Mus musculus [18] = assay: Toxicity in BALBc/AnNHsd mouse assessed as behavioral changes at 65.5 mg/kg, iv; assay type: organism-based; set-up: dose 65.5 mg/kg, route intravenous; settings: in vivo
Mus musculus [19] = assay: Toxicity in BALBc/AnNHsd mouse assessed as change in body weight at 65.5 mg/kg, iv measured on day 1 (reference value: 17.67 +/- 0.33 g); assay type: organism-based; set-up: dose 65.5 mg/kg, route intravenous; settings: in vivo; method in brief: as §3
Mus musculus [20] = assay: Toxicity in BALBc/AnNHsd mouse assessed as change in organ morphology at 65.5 mg/kg, iv; assay type: organism-based; set-up: dose 65.5 mg/kg, route intravenous; settings: in vivo

Row | SMILES | viability at 10 µM [1] | viability at 10 µM (HepG2) | viability at 10 µM (HCT-116) | viability at 1.5 h, 100 µM [2] | viability at 10 µM (LNCaP) | viability at 10 µM (PC-3) | viability at 10 µM (MCF7 [3]) | viability at 10 µM [4] | viability at 10 µM (MDA-MB-231 [5]) | viability at 1.5 h, 200 µM [6] | also measured
1 | Cc1c(C)c2c(c(C)c1O)CCC(C)(COc1ccc(CC3SC(=O)NC3=O)cc1)O2 (stereo not drawn) [TROGLITAZONE] | 87.8% | 85.8% | 90.7% | 52.2% | 82.8% | 86.2% | 96.7% | 98.3% | 88.1% | 22.5% | 
2 | Cc1c(C)c2c(c(C)c1OC(=O)CCCCCCCNC(=O)OC(C)(C)C)CCC(C)(COc1ccc(/C=C3\SC(=O)NC3=O)cc1)O2 (stereo not drawn) | 51.5% | 18.4% | 37% | 79.3% | 21.1% | 62% | 62.5% | 53.8% | 42.2% | 74.7% | 
3 | Cc1c(C)c2c(c(C)c1O)CCC(C)(COc1ccc(/C=C3\SC(=O)NC3=O)cc1)O2 (stereo not drawn) | 73.1% | 82.3% | 88% | 62.8% | 85.4% | 83.1% | 84% | 95% | 69.3% | 43.1% | mortality [7]: > 50%; MTD [8]: 34 mg/kg
4 | O=C1S/C(=C\c2ccc(O)cc2)C(=O)N1Cc1ccccc1 | 30.9% | 54.5% | 29.8% | 40.8% | 77.6% | 65.8% | 43.9% | 25.6% | 24.5% | 18% | 
5 | Cc1c(C)c2c(c(C)c1O)CCC(C)(CN1C(=O)S/C(=C\c3ccc(O)cc3)C1=O)O2 (racemic) | 13.4% | 20.8% | 5.3% | 110% | 48.9% | 36.3% | 5.2% | 0% | 4.8% | 103% | 
6 | Cc1c(C)c2c(c(C)c1OC(=O)OC(C)(C)C)CCC(C)(CN1C(=O)S/C(=C\c3ccc(O)cc3)C1=O)O2 (racemic) | 66% | 23.4% | 30.1% | 65.1% | 55% | 85.1% | 85.7% | 72.2% | 57.9% | 37.8% | 
7 | Cc1c(C)c2c(c(C)c1CCCCCCNC(=O)OC(C)(C)C)CCC(C)(COc1ccc(/C=C3\SC(=O)NC3=O)cc1)O2 (racemic) | 60.9% | 22.7% | 45.2% | 85.1% | 32.2% | 73.7% | 75.5% | 69.7% | 49.3% | 80.3% | 
8 | Cc1c(C)c2c(c(C)c1OC(=O)CCCCCCCN)CCC(C)(COc1ccc(/C=C3\SC(=O)N(C)C3=O)cc1)O2 (racemic) | 0% | 7.9% | 0.6% | 84.5% | 9.3% | 2.4% | 0% | 0% | 0% | 54.4% | 
9 | O=C1S/C(=C\c2ccc(O)cc2)C(=O)N1C/C=C/c1ccccc1 | 18.3% | 41.3% | 17.4% | 88.8% | 63.4% | 57.1% | 35% | 16.2% | 8.7% | 62.7% | 
10 | CC1(CN2C(=O)S/C(=C\c3cc(Br)c(O)c(Br)c3)C2=O)CCCCC1 | 30.6% | 25.8% | 13% | 42.1% | 18.8% | 52.9% | 23.8% | 34.7% | 46.9% | 30.3% | 
11 | Cc1c(C)c2c(c(C)c1CCCCCCN)CCC(C)(COc1ccc(/C=C3\SC(=O)NC3=O)cc1)O2.O=C(O)C(F)(F)F (racemic) | 35.2% | 12.9% | 6.9% | 83.2% | 46.8% | 60.1% | 2.7% | 5.9% | 7.6% | 79.9% | Activity (Mus musculus [9]): Toxic; Activity (Mus musculus [10]): 21.5 g; IC50 (MCF7 [11]): 3.6 µM; IC50 (MDA-MB-231 [12]): 1.5 µM; Activity (Mus musculus [13]): Non-toxic; MTD [8]: 34 mg/kg; Activity (Mus musculus [14]): Non-toxic
12 | Cc1c(C)c2c(c(C)c1O)CCC(C)(COc1ccc(/C=C3\SC(=O)N(C)C3=O)cc1)O2 (racemic) | 94.7% | 60.3% | 68.4% | 147% | 66.8% | 85.5% | 100% | 80.2% | 64.3% | 127% | 
13 | Cc1c(C)c2c(c(C)c1CCCCCCN)CCC(C)(COc1ccc(/C=C3\SC(=O)N(C)C3=O)cc1)O2.O=C(O)C(F)(F)F (racemic) | 0% | 0% | 0% | 82.6% | 11.6% | 7.7% | 0% | 0% | 0% | 82.7% | Activity (Mus musculus [15]): Non-toxic; Activity (Mus musculus [16]): 18.5 g; IC50 (MCF7 [11]): 6.1 µM; Activity (Mus musculus [17]): 19 g; IC50 (MDA-MB-231 [12]): 6.7 µM; Activity (Mus musculus [18]): Non-toxic; Activity (Mus musculus [19]): 17.67 g; MTD [8]: 65.5 mg/kg; Activity (Mus musculus [20]): Non-toxic
